Assay results as given in ChEMBL document CHEMBL2150851, “Selective nitrile inhibitors to modulate the proteolytic synergism of cathepsins S and F” (J Med Chem, 2012).

Legend:
[1] = molecular target: T1, Cathepsin F (Homo sapiens, UniProt Q9UBX1); test: Inhibition of human recombinant cathepsin F using Z-Phe-Arg-AMC as substrate by fluorimetric analysis
T1 sequence (Q9UBX1 whole entry): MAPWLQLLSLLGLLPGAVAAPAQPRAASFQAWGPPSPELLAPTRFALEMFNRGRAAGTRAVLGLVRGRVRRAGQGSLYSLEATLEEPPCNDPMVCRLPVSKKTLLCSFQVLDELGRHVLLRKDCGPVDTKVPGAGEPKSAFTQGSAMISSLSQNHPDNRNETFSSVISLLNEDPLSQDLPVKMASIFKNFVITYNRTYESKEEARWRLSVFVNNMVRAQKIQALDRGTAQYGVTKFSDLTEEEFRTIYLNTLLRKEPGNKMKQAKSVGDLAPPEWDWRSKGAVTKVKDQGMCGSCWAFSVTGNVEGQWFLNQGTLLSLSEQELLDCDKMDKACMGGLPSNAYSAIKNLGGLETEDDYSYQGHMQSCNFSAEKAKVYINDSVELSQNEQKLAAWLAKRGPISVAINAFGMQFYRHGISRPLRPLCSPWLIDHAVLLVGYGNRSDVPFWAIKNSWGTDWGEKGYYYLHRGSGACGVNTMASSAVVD
In short: (§1)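 Human enzyme activity was followed with a chromogenic or fluorogenic peptide substrate, in duplicate experiments at five or more inhibitor concentrations. Mean steady-state rates were plotted against inhibitor concentration and fitted by nonlinear regression to give IC50. IC50 was then corrected to zero substrate concentration to give Ki. Standard errors of the regression are reported.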

[2] = molecular target: T2, Procathepsin L (Homo sapiens, UniProt P07711); test: Inhibition of human cathepsin L using Z-Phe-Arg-pNA as substrate by spectrophotometric analysis; conditions: TDE = time-dependent effect; in short: as §1
Target sequence in this assay (P07711 114-333 limits assumed): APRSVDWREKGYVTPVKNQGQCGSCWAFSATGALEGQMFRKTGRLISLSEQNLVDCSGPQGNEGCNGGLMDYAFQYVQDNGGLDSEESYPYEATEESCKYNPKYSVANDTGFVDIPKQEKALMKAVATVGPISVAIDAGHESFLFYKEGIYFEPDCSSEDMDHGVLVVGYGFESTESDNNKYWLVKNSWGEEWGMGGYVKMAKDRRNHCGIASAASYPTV

[3] = molecular target: T3, Cathepsin K (Homo sapiens) (UniProt P43235); test: Inhibition of human cathepsin K using Z-Leu-Arg-AMC as substrate by fluorimetric analysis; conditions: TDE = time-dependent effect; in short: as §1
T3 sequence (whole entry): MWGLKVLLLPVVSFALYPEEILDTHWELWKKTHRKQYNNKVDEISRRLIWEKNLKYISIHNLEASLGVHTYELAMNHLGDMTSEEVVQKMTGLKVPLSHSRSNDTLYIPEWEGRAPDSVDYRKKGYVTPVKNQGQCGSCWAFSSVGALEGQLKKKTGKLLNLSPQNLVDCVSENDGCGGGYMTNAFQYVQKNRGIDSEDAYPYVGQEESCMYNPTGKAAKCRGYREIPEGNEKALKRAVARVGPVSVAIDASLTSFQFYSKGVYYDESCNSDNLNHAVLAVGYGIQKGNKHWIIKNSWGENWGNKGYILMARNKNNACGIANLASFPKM

[4] = molecular target: T4, Cathepsin B (Homo sapiens, UniProt P07858); test: Inhibition of human cathepsin B using Z-Arg-Arg-pNA as substrate by spectrophotometric analysis; conditions: TDE = time-dependent effect; in short: as §1
[5] = molecular target: T2, Procathepsin L; test: Inhibition of human cathepsin L using Z-Phe-Arg-pNA as substrate after 80 mins by spectrophotometric analysis
Target sequence in this assay (P07711 whole entry): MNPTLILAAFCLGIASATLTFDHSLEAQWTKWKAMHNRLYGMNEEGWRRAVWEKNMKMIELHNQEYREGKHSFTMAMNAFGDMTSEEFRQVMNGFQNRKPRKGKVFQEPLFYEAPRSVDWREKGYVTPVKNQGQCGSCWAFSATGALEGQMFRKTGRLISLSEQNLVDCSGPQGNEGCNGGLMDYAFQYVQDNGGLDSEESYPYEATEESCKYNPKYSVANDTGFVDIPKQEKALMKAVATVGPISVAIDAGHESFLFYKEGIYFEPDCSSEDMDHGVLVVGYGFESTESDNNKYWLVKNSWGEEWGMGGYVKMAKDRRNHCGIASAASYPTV

[6] = molecular target: T5, Cathepsin S (Homo sapiens, UniProt P25774); test: Inhibition of human cathepsin S using Z-Phe-Val-Arg-pNA as substrate after 80 mins by spectrophotometric analysis
T5 sequence (P25774 whole entry): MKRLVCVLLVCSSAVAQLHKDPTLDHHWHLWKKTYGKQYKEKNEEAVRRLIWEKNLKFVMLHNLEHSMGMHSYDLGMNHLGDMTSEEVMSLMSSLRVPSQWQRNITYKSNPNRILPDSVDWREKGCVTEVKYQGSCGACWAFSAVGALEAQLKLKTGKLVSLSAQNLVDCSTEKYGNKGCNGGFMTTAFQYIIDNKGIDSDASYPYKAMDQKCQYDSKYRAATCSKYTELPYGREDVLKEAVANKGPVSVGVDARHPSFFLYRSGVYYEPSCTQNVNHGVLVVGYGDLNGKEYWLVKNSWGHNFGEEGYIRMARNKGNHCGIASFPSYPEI

[7] = molecular target: T6, Cathepsin K (Homo sapiens, UniProt P43235); test: Inhibition of human cathepsin K using Z-Leu-Arg-AMC as substrate after 80 mins by fluorimetric analysis
T6 sequence (P43235 whole entry): T3 sequence (whole entry)

[8] = molecular target: T4, Cathepsin B; test: Inhibition of human cathepsin B using Z-Arg-Arg-pNA as substrate after 80 mins by spectrophotometric analysis
[9] = molecular target: T5, Cathepsin S; test: Inhibition of human cathepsin S using Z-Phe-Val-Arg-pNA as substrate after 10 mins by spectrophotometric analysis
[10] = molecular target: T6, Cathepsin K; test: Inhibition of human cathepsin K using Z-Leu-Arg-AMC as substrate after 10 mins by fluorimetric analysis
[11] = molecular target: T4, Cathepsin B; test: Inhibition of human cathepsin B using Z-Arg-Arg-pNA as substrate after 10 mins by spectrophotometric analysis
[12] = molecular target: T1, Cathepsin F; test: Inhibition of human recombinant cathepsin F using Z-Phe-Arg-AMC as substrate after 8 min by fluorimetric analysis
[13] = molecular target: T2, Procathepsin L; test: Inhibition of human cathepsin L using Z-Phe-Arg-pNA as substrate after 10 mins by spectrophotometric analysis
Target sequence in this assay (P07711 whole entry): as the sequence (P07711 whole entry) above

Row | Compound | Ki [1] | inhibition [2] | inhibition [3] | inhibition [4] | Ki [5] | Ki [6] | Ki [7] | Ki [8] | Ki [9] | Ki [10] | Ki [11] | Ki [12] | Ki [13]
1 | CC(C)CS(=O)(=O)CC(NC(=O)c1ccccc1)C(=O)NCC#N (racemic) |  |  |  |  |  |  |  |  | 0.04 µM | > 40 µM | 40 µM | > 40 µM | > 40 µM
2 | CC(C)CS(=O)(=O)CC(NC(=O)c1ccc(-c2ccccc2)s1)C(=O)NCC#N (racemic) |  |  |  |  |  |  |  |  | 0.061 µM | > 4 µM | 5.1 µM | > 4 µM | > 4 µM
3 | CC(C)CS(=O)(=O)CC(NC(=O)c1cc(-c2ccccc2)cs1)C(=O)NCC#N (racemic) |  |  |  |  |  |  |  |  | 0.06 µM | > 4 µM | 6.4 µM | > 4 µM | > 4 µM
4 | CC(C)CS(=O)(=O)CC(NC(=O)c1ccc(-c2nnn[nH]2)s1)C(=O)NCC#N (racemic) |  |  |  |  |  |  |  |  | 0.076 µM | > 4 µM | 34 µM | > 4 µM | > 4 µM
5 | CC(C)CS(=O)(=O)CC(NC(=O)c1ccc(-c2cccs2)cc1)C(=O)NCC#N (racemic) |  |  |  |  |  |  |  |  | 0.2 µM | > 4 µM | 3.9 µM | > 4 µM | > 4 µM
6 | CC(C)CS(=O)(=O)CC(NC(=O)c1cc2ccccc2s1)C(=O)NCC#N (racemic) |  |  |  |  |  |  |  |  | 0.089 µM | > 4 µM | 6.8 µM | > 4 µM | > 4 µM

The next lines start with the values.

Row | Ki [1] | inhibition [2] | inhibition [3] | inhibition [4] | Ki [5] | Ki [6] | Ki [7] | Ki [8] | Ki [9] | Ki [10] | Ki [11] | Ki [12] | Ki [13] | Compound
7 | 0.021 µM | tde | tde | tde | 0.015 µM | 0.00055 µM | 0.00066 µM | 0.0058 µM |  |  |  |  |  | CC(C)CS(=O)(=O)C[C@H](NC(=O)c1ccccc1)C(=O)N(C)N(C)C#N
8 |  |  |  |  |  |  |  |  | 0.033 µM | > 40 µM | 24 µM | > 40 µM | 37 µM | CC(C)CS(=O)(=O)C[C@H](NC(=O)c1ccccc1)C(=O)NCC#N
9 |  |  |  |  |  |  |  |  | 0.045 µM | > 40 µM | 24 µM | > 40 µM | > 40 µM | CC(C)CS(=O)(=O)CC(NC(=O)c1cccs1)C(=O)NCC#N (racemic)
10 |  |  |  |  |  |  |  |  | 0.061 µM | > 4 µM | 5.4 µM | > 4 µM | > 4 µM | CC(C)CS(=O)(=O)CC(NC(=O)c1ccc(-c2ccsc2)s1)C(=O)NCC#N (racemic)
11 |  |  |  |  |  |  |  |  | 0.094 µM | 1.1 µM | 3.4 µM | 3.2 µM | > 4 µM | CC(C)CS(=O)(=O)CC(NC(=O)c1ccc(-c2cccs2)s1)C(=O)NCC#N (racemic)
12 |  |  |  |  |  |  |  |  | 0.1 µM | > 4 µM | 7.2 µM | > 4 µM | > 4 µM | CC(C)CS(=O)(=O)CC(NC(=O)c1cc2ccsc2s1)C(=O)NCC#N (racemic)
